Data set [1] addresses Proprotein convertase subtilisin/kexin type 9 (Homo sapiens) (UniProt Q8NBP7). The experiment in a line: Binding affinity to biotinylated recombinant human PCSK9 at 0.8 to 1.6 uM incubated for 2 mins followed by further incubation for 10 mins by biolayer interferometry. An outline of the steps: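 Biolayer interferometry: biotinylated PCSK9 (27 µg/mL) loaded onto a Super Streptavidin biosensor and blocked with biocytin. Compound (0.2–25.6 µM) associated for 2 min, then dissociated for 10 min. Background signal subtracted to remove non-specific binding.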
A general note: BLI is a label-free optical method that tracks binding on a fibre tip over time.

A further data set addresses PCSK9/LDLR (Homo sapiens, UniProt Q8NBP7). The experiment in a line: Inhibition of recombinant human His-tagged PCSK9 interaction with recombinant LDLR AB domain (unknown origin) measured after 3 hrs by horseradish peroxidase-coupled TMB substrate based spectrophotometry. Format: protein assay. An outline of the steps:
(§1)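 ELISA plates pre-coated with LDLR-EGF-AB domain. Compounds serially diluted from 10 mM DMSO stocks in reaction buffer, with 7 ng His-tagged human PCSK9 added, 3 h at room temperature with shaking. Binding detected with biotinylated anti-His antibody (1 h), then HRP-streptavidin (20 min), then substrate (15 min); absorbance read at 450/540 nm. IC50 taken from the % inhibition curve.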

Data set [2] deals with Mast/stem cell growth factor receptor Kit (Homo sapiens, UniProt P10721). The experiment in a line: Inhibition of recombinant human N-terminal GST-tagged c-Kit (544 to end residues) expressed in baculovirus infected Sf21 insect cells using FAM-labelled P22 peptide as substrate preincubated for 10 mins followed by substrate addition and measured after 1 hr in presence of ATP by fluorescence assay.
Chain of Mast/stem cell growth factor receptor Kit (P10721 whole entry): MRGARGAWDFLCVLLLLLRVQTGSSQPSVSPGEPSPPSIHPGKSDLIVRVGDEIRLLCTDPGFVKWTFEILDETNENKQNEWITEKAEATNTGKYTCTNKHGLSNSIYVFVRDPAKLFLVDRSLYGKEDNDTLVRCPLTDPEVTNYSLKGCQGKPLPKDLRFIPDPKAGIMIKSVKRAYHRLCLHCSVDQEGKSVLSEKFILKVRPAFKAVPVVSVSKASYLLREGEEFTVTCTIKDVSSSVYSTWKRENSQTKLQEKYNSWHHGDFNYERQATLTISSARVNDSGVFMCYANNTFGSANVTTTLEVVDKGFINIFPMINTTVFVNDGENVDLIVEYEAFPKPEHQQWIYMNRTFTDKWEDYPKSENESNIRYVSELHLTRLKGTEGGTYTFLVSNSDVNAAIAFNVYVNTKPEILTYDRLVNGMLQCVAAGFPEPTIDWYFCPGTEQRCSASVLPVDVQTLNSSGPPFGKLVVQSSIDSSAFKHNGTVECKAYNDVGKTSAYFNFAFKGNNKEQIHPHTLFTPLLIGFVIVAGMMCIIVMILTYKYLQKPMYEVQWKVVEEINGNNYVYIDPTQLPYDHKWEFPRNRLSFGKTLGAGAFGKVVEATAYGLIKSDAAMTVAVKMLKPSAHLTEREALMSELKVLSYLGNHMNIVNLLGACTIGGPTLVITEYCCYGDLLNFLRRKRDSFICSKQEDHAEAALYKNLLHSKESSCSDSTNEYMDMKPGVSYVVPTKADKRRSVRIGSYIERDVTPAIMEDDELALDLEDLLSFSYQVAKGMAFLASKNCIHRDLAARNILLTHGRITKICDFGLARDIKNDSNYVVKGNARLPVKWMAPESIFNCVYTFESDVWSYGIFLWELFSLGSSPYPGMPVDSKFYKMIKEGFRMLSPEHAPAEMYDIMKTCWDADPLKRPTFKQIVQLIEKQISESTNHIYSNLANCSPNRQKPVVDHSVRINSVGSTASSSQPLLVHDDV

The test system of data set [3] is PCSK9/LDLR (Homo sapiens), Q8NBP7+P01130 [D374Y]. As to the kind of experiment: Inhibition of PCSK9 D374Y mutant (unknown origin) and LDLR protein-protein interaction in human PBMC assessed as increase in LDLR expression on lymphocyte surface at 0.1 to 0.4 uM measured after 4 hrs by flow cytometry analysis. Format: cell-based. In outline: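 PBMCs from healthy donors, frozen and then thawed, plated at 2 × 10^5 per well in RPMI with 10 mM HEPES, 1 mM pyruvate and 0.5% FCS for 2 h at 37 °C. Treated 4 h with or without 600 ng/mL PCSK9-D374Y plus compound. Cells stained 20 min at room temperature with APC-conjugated anti-LDLR; at least 5 × 10^3 gated lymphocytes read by flow cytometry. Values as % of PCSK9-free vehicle; triplicates, t test.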

Data set [4] in a line: Volume of distribution at steady state in CD1 mouse at 0.4 mg/kg, iv administered as cassette dose measured upto 24 hrs by LC-MS/MS analysis. The data set is classed as ADME, organism-based. To be noted: in vivo, read-out: Vdss. An outline of the steps: (§2)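 Male CD1 mice (second cassette 28–29 g, 7–8 weeks) given one IV 5-in-1 cassette at 0.4 mg/kg per compound in 5% DMAC/5% Solutol HS15/90% saline. Blood (~20 µL) into K2EDTA from the facial vein at 0.083–24 h, terminal bleed by cardiac puncture under isoflurane. Blood diluted with deionised water, stored at −80 °C, analysed by positive-ESI mass spectrometry.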

Data set [5] is described as follows: AUClast in CD1 mouse at 0.4 mg/kg, iv administered as cassette dose measured upto 24 hrs by LC-MS/MS analysis. Format: ADME, organism-based. Further details: time < 24 hr, dose 0.4 mg/kg, route intravenous. The note with it: in vivo. In outline:
as §2

Data set [6] can be described thus: AUCinfinity in CD1 mouse at 0.4 mg/kg, iv administered as cassette dose measured upto 24 hrs by LC-MS/MS analysis. Format: ADME, organism-based. Further details: dose 0.4 mg/kg, route intravenous, time infinity. To be noted: in vivo. An outline of the steps:
as §2

The nature of data set [7]: Mean residence time (0 to infinity) in CD1 mouse at 0.4 mg/kg, iv administered as cassette dose measured upto 24 hrs by LC-MS analysis. The data set is classed as ADME, organism-based. To be noted: in vivo. In outline:
as §2

The nature of data set [8]: Tmax in C57BL/6 mouse at 20 mg/kg, po administered as single dose measured upto 24 hrs by LC-MS/MS analysis. The data set is classed as ADME, organism-based. To be noted: in vivo. In outline: (§3)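 Male C57BL/6 mice, single dose: IV 5 mg/kg in 85% saline/10% Solutol HS15/5% DMSO; SC 20 mg/kg in same vehicle; PO 20 mg/kg in 1% methylcellulose in water. About 110 µL blood taken into K2EDTA by retro-orbital puncture (terminal bleed by cardiac puncture under isoflurane) at 0.033–24 h. Plasma spun at 2000 g, 5 min, 4 °C, stored near −70 °C; n = 3 per route.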

The nature of data set [9]: Cmax in C57BL/6 mouse at 20 mg/kg, sc administered as single dose measured upto 24 hrs by LC-MS/MS analysis. Format: ADME, organism-based. Further details: dose 20 mg/kg, route subcutaneous. The note with it: in vivo. An outline of the steps: as §3
Data set [10] in a line: Cmax in C57BL/6 mouse at 20 mg/kg, po administered as single dose measured upto 24 hrs by LC-MS/MS analysis. The data set is classed as ADME, organism-based. Further details: dose 20 mg/kg, route oral. To be noted: in vivo. In outline: as §3
Data set [11] in a line: Clearance in C57BL/6 mouse at 5 mg/kg, iv administered as single dose measured upto 24 hrs by LC-MS/MS analysis. The data set is classed as ADME, organism-based. To be noted: in vivo. In outline: as §3
The nature of data set [12]: AUClast in C57BL/6 mouse at 20 mg/kg, po administered as single dose measured upto 24 hrs by LC-MS/MS analysis. Format: ADME, organism-based. Further details: dose 20 mg/kg, time < 24 hr, route oral. To be noted: in vivo. In outline:
as §3

Data set [13] is described as follows: AUCinfinity in C57BL/6 mouse at 5 mg/kg, iv administered as single dose measured upto 24 hrs by LC-MS/MS analysis. The note with it: in vivo. On the set-up: dose 5 mg/kg, route intravenous, time infinity. Format: ADME, organism-based. In outline: as §3
Data set [14] can be described thus: Mean residence time ( 0 to infinity) in C57BL/6 mouse at 5 mg/kg, iv administered as single dose measured upto 24 hrs by LC-MS/MS analysis. The data set is classed as ADME, organism-based. The note with it: in vivo. In outline: as §3
A short description of data set [15]: Bioavailability in C57BL/6 mouse at 20 mg/kg, sc administered as single dose measured upto 24 hrs by LC-MS/MS analysis. To be noted: in vivo. Format: ADME, organism-based. In outline:
as §3

The subject of data set [16] is Mus musculus. As to the kind of experiment: Antihyperlipidemic activity in C57BL/6 mouse assessed as decrease in total cholesterol level at 3.28 mg/kg/day, sc administered daily for 14 days and measured on day 15 by colorimetric method. Format: functional, organism-based. An outline of the steps: (§4)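 Female C57BL/6 wild-type or PCSK9−/− mice (8–16 weeks), acclimatised 7 days, 5 per group, dosed SC daily for 14 days at 3.28 or 16.4 mg/kg/day in 5% DMSO/95% saline, or vehicle alone. Blood taken into EDTA on days 0, 5, 10 and 15; plasma from 2500 g spin, stored at −20 °C. Total cholesterol and triglycerides read by colorimetric kits, PCSK9 by mouse ELISA; unpaired two-tailed t test against vehicle.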

For data set [17], the system named is Mus musculus. As to the kind of experiment: Antihyperlipidemic activity in C57BL/6 mouse assessed as decrease in total cholesterol level at 16.4 mg/kg/day, sc administered daily for 14 days and measured on day 15 by colorimetric method relative to control. Format: functional. Further details: scale not given: the % may be the effect or the level left. In outline: as §4

The target of data set [18] is PCSK9/LDLR (Homo sapiens) (UniProt Q8NBP7+P01130). The experiment in a line: Inhibition of recombinant human His-tagged PCSK9 interaction with recombinant LDLR AB domain (unknown origin) at higher concentration measured after 3 hrs by horseradish peroxidase-coupled TMB substrate based spectrophotometry relative to control. The data set is classed as protein assay. In outline:
as §1

A short description of data set [19]: Plasma concentration in C57BL/6 mouse at 20 mg/kg, sc administered as single dose measured after 24 hrs by LC-MS/MS analysis. The data set is classed as ADME, organism-based. In outline: as §3
Data set [20] can be described thus: Time at which plasma concentration exceeds in vitro IC50 for inhibition of recombinant human His-tagged PCSK9 interaction with recombinant LDLR AB domain (unknown origin) in C57BL/6 mouse at 20 mg/kg, sc administered as single dose. Format: organism-based. The note with it: in vivo.
Data set [21] in a line: Toxicity in C57BL/6 mouse assessed as change in body weight at 3.28 to 16.4 mg/kg/day, sc administered daily for 14 days. Format: organism-based. To be noted: in vivo, 336 h.

This note sets out measurements from ChEMBL document CHEMBL4627281, “A small molecule inhibitor of PCSK9 that antagonizes LDL receptor binding via interaction with a cryptic PCSK9 binding groove” (Bioorg Med Chem, 2020).

By pIC50 is commonly meant the IC50 on a negative log10 scale, so that one unit is a factor of ten. In general, AUC(0-t) refers to exposure summed from dosing to a finite time, without extrapolation to infinity. What is called AUC(0-inf) is total exposure, with the tail of the curve extrapolated. As usually defined, the MRT inf is a mean duration of stay, worked out from the concentration-time curve. As usually defined, the Tmax is the time from dosing to the highest level. One may read the Cmax as the highest concentration seen after dosing. Broadly, the clearance is a measure of how efficiently the substance is removed, as volume per time. As usually defined, the bioavailability is the share of a dose that reaches the circulation, judged against a reference dose that is usually intravenous.

pIC50: −log10 of the molar value. The source made the active and inactive calls. The rule behind the calls is not given here.

Chain of PCSK9/LDLR (Homo sapiens) (P01130 22-860 partner limits assumed): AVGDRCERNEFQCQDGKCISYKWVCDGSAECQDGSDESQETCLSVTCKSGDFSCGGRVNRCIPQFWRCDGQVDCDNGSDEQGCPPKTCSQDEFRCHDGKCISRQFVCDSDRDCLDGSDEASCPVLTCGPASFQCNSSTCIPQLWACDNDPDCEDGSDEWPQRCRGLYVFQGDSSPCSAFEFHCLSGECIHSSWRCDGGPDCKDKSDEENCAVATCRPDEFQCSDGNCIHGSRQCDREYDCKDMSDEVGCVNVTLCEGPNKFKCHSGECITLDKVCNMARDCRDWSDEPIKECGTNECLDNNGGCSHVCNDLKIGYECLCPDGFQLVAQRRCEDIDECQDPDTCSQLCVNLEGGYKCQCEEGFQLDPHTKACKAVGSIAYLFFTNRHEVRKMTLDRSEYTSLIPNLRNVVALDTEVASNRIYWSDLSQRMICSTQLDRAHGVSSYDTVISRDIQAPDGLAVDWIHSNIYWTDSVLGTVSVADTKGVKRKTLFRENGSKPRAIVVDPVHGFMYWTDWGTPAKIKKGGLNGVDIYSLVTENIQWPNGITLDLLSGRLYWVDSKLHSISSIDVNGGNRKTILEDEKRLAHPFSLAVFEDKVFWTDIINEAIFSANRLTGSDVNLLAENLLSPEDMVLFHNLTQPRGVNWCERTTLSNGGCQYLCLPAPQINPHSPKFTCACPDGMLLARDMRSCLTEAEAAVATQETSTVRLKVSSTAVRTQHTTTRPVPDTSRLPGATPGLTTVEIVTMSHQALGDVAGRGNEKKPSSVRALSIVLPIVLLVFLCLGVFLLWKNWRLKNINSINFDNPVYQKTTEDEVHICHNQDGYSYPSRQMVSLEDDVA
Chain of PCSK9/LDLR (Homo sapiens) (Q8NBP7 31-152 limits assumed): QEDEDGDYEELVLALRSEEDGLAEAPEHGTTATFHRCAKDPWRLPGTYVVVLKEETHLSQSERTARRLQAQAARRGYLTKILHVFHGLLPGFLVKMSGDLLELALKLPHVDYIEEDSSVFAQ
Chain of PCSK9/LDLR (Homo sapiens) (Q8NBP7 153-692 limits assumed): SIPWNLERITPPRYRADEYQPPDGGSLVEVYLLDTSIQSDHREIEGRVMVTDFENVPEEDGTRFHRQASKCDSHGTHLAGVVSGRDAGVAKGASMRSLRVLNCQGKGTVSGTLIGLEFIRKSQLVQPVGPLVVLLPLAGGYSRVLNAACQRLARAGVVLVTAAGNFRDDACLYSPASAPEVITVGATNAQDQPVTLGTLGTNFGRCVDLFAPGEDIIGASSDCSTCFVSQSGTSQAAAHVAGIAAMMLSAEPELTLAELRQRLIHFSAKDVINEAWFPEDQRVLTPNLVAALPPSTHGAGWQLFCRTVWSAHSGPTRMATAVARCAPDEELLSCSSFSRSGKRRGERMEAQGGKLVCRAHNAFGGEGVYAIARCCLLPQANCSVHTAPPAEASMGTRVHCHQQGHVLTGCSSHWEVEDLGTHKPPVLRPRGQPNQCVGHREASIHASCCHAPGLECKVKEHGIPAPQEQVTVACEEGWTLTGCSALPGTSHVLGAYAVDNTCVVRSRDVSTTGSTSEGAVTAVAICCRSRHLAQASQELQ
Chain of Proprotein convertase subtilisin/kexin type 9 (Homo sapiens) (Q8NBP7 31-152 limits assumed): as the sequence (Q8NBP7 31-152 limits assumed) above
Chain of Proprotein convertase subtilisin/kexin type 9 (Homo sapiens) (Q8NBP7 153-692 limits assumed): as the sequence (Q8NBP7 153-692 limits assumed) above
Chain of PCSK9/LDLR (Q8NBP7 31-152 limits assumed): as the sequence (Q8NBP7 31-152 limits assumed) above
Chain of PCSK9/LDLR (Q8NBP7 153-692 limits assumed): as the sequence (Q8NBP7 153-692 limits assumed) above
Chain of PCSK9/LDLR (P01130 22-860 partner limits assumed): as the sequence (P01130 22-860 partner limits assumed) above

Consider `Cc1cn(-c2cc(CN3CCC[C@H](N)C3)cc(NC(=O)c3ccc(C)c(Oc4ccccc4)c3)c2)cn1`, for which, in data set [1], the outcome was Active. Further, the pIC50 on PCSK9/LDLR was 6.27; in data set [2] it was under 5.00. The inhibition result in data set [3] is “inactive”. The Vd in [4] was determined as 9.13 L/kg. In addition, the area under the curve AUC(0-t) at 24 h in data set [5] came out at 722 ng·h/mL; in data set [12], 92.3 ng·h/mL. In addition, the AUC(0-inf) in [6] stood at 1470 ng·h/mL; in data set [13], 4600 ng·h/mL. The MRT inf in [7] is 34.9 h; in data set [14], 3.56 h. Further, the Tmax in data set [8] was 2 h. Also, the results for the Cmax in data set [9] and in data set [10] were 2210 ng/mL and 52.6 ng/mL, respectively. For the same molecule, in data set [11], the clearance is 18.2 mL/min/kg. In [15], this molecule showed a bioavailability of 91.3%. Further, the outcome with Mus musculus [16] was inactive. Further, the Activity in the data set with Mus musculus [17] is reported as 10%; in data set [21], “Non-Toxic”. Besides, the Imax in [18] came to 57%. In addition, in data set [19], the concentration at 24 h is 93 nM. For the same molecule, the “T>IC50” value in [20] is “>= 16 hr”.
